From ChEMBL document CHEMBL1138485, “Discovery of inducible nitric oxide synthase (iNOS) inhibitor development candidate KD7332, part 1: Identification of a novel, potent, and selective series of quinolinone iNOS dimerization inhibitors that are orally active in rodent pain models” (J Med Chem, 2009)

Biological target: T1, Nitric oxide synthase 3 (Homo sapiens) (UniProt P29474)
T1 sequence (whole entry): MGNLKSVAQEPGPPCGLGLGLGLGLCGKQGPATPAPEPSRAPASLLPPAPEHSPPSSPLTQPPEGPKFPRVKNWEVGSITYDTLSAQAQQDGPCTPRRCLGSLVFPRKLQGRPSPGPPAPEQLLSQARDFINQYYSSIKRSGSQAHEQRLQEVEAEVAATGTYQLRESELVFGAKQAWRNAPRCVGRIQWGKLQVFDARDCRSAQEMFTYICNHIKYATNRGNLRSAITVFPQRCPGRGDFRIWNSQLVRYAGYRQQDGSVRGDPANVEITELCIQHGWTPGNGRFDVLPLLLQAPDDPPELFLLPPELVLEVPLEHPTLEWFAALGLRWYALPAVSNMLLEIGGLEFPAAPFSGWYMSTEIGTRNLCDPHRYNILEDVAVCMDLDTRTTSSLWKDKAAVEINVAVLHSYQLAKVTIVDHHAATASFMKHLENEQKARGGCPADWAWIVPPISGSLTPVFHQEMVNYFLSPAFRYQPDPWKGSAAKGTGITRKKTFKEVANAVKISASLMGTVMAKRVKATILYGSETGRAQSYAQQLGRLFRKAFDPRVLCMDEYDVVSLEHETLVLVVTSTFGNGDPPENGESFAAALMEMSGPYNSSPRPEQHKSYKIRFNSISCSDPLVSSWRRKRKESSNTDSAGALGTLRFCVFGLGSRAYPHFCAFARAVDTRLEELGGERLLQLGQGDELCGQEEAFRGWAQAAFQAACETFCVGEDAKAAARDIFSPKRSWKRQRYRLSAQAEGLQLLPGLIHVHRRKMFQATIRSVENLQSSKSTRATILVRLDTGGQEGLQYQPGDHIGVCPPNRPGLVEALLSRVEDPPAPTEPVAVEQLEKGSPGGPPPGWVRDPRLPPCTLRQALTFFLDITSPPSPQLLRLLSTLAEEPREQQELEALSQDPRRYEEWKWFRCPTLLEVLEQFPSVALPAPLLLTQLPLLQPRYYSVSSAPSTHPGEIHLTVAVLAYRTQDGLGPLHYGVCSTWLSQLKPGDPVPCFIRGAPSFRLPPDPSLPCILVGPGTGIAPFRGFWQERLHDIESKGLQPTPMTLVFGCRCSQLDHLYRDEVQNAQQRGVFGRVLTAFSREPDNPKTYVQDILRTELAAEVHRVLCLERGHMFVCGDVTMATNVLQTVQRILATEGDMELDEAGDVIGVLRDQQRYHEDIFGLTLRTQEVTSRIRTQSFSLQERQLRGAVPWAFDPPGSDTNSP
Assay: Inhibition of human eNOS expressed in HEK293 cells assessed as NO production at 100 uM by transient transfection assay relative to BBS-4
Type: cell-based
Method in brief: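 HEK293 cells transiently transfected with human eNOS (15 µg plasmid) or nNOS (10 µg plasmid), Fugene 6 at 3:1 µL:µg, 4 h at 37 °C, 10% CO2. Plated at 5 × 10⁵ cells/mL with compound; SEITU 100 µM final as positive control. After 24 h, activated with A23187 (83 nM final, eNOS) or ionomycin (30 µM final, nNOS). After 18 h more, NO read by DAN fluorescence. Inhibition is relative to the maximal inhibition by the control dimerization inhibitor. 3 runs, 10-point curves, n = 3/point.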

inhibition: < 50%
Compound: CC(C)C(=O)N(Cc1cc(=O)[nH]c2c(F)cccc12)c1cccc(Cl)c1
